Calls of active or inactive are those of the source. The calls are words filed in the database; no cut-off is given here.
What was measured:
[1] = molecular target: T1, Sodium-dependent serotonin transporter (Homo sapiens, UniProt P31645); experiment: Displacement of [3H]citalopram from human SERT expressed in HEK293 cells; assay type: cell-based
Summary of the method: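 Membrane homogenates from HEK-293 cells stably expressing human SERT, incubated 1 h at 25 °C with 2 nM [3H]citalopram (85 Ci/mmol) and increasing test concentrations. Non-specific binding defined with 10 µM fluoxetine. Specific binding plotted against −log drug concentration, and the midpoint of the displacement curve was taken as IC50.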

[2] = molecular target: T2, Sodium-dependent dopamine transporter (Homo sapiens, UniProt Q01959); experiment: Displacement of [125I]RTI-55 from human DAT expressed in HEK293 cells; assay type: cell-based
Summary of the method: (§1)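 Membrane homogenates from HEK-293 cell lines stably transfected with the human transporter, incubated with 125I ligands: [125I]RTI-55 for SERT (260 pM) and DAT (125 pM), and custom [125I]nisoxetine for NET (300 pM). Reactions run in 384-well format and filter-harvested. IC50 taken from a 20-point concentration curve in a single experiment.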

[3] = molecular target: T2, Sodium-dependent dopamine transporter; experiment: Inhibition of human DAT at 1 uM
[4] = molecular target: T3, Sodium-dependent noradrenaline transporter (Homo sapiens, UniProt P23975); experiment: Inhibition of human NET at 1 uM
[5] = test system: Rattus norvegicus; experiment: Increase in fluoxetine-induced serotonin concentration in rat frontal cortex by microdialysis at 1 mg/kg, ip; assay type: functional, organism-based; parameters: dose 1 mg/kg
[6] = molecular target: T3, Sodium-dependent noradrenaline transporter; experiment: Displacement of [125I]Nisoxetine from human NET expressed in HEK293 cells; assay type: cell-based; summary of the method: as §1
[7] = test system: Rattus norvegicus; experiment: Increase in fluoxetine-induced serotonin concentration in rat frontal cortex by microdialysis at 10 mg/kg, po; assay type: functional, organism-based; parameters: dose 10 mg/kg
[8] = molecular target: T1, Sodium-dependent serotonin transporter; experiment: Displacement of [125I]RTI-55 from human SERT expressed in HEK293 cells; assay type: cell-based; summary of the method: as §1

T2 sequence (Q01959 whole entry): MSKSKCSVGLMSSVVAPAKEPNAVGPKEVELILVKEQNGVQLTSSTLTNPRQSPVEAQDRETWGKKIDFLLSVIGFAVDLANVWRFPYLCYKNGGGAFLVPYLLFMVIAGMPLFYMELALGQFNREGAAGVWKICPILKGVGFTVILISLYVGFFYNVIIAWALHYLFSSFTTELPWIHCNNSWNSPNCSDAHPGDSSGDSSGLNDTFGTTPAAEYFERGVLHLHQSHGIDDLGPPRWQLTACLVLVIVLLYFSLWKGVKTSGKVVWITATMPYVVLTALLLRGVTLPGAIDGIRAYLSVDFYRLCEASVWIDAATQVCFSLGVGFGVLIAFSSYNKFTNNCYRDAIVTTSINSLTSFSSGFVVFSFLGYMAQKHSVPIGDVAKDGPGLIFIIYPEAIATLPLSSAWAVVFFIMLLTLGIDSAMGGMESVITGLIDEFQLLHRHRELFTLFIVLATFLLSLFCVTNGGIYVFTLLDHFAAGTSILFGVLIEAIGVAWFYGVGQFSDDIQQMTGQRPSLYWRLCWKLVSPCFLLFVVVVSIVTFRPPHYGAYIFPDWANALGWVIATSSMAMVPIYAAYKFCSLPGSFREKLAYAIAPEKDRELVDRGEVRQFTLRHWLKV
T1 sequence (P31645 whole entry): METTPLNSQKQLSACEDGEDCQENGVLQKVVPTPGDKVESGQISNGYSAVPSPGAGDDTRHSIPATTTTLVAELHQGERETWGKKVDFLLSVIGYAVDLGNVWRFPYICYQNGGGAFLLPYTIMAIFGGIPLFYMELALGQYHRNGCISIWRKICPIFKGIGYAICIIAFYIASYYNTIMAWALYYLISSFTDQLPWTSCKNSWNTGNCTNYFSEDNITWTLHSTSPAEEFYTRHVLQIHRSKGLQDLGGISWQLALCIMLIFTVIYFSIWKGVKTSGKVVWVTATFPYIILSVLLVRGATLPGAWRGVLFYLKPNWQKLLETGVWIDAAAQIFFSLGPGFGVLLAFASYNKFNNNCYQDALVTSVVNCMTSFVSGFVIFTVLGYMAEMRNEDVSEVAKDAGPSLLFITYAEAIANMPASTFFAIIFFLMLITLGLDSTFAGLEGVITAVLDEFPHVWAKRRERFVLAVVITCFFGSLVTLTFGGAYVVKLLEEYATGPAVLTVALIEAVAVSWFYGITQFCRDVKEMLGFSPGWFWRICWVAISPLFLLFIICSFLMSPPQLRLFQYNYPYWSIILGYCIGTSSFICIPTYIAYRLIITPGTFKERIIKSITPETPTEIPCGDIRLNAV
T3 sequence (P23975 whole entry): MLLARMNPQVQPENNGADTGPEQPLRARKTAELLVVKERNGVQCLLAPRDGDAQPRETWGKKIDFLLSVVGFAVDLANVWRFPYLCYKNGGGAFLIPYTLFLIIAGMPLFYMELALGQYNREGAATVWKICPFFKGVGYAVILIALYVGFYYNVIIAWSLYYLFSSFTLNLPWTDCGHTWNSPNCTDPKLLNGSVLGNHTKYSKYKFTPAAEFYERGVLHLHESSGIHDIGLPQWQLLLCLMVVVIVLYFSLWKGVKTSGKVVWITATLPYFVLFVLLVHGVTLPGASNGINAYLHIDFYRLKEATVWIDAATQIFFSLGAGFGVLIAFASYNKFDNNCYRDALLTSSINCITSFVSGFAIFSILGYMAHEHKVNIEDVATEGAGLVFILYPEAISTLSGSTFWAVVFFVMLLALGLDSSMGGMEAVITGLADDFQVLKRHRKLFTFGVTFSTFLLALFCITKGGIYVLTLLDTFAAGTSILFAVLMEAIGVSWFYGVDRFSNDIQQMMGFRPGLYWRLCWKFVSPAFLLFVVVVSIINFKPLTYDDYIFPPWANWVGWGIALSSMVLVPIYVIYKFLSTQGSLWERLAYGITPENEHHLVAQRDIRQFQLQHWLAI

SMILES | IC50 [1] [nM] | inhibition [3] [%] | inhibition [4] [%] | also measured
CN1CC=C(c2c[nH]c3ccc(Cl)cc23)CC1 | 240 | – | – | –
CN(C)C1CC=C(c2c[nH]c3ccc(C#N)cc23)CC1 (stereo not given) | 1.6 | 71 | 90 | IC50 [2]: 97 nM; Activity [5]: Active; IC50 [6]: 57 nM; Activity [7]: Active; IC50 [8]: 0.34 nM
CN(C)[C@H]1CC=C(c2c[nH]c3ccc(C#N)cc23)CC1 | 0.72 | – | – | IC50 [2]: 290 nM; IC50 [6]: 390 nM; IC50 [8]: 0.4 nM
COc1ccc2[nH]cc(C3=CCN(C)CC3)c2c1 | 730 | – | – | –
CN(C)C1CC=C(c2c[nH]c3ccc([N+](=O)[O-])cc23)CC1 (stereo not given) | 1 | 74 | 81 | –
COc1ccc2[nH]cc(C3=CCC(N(C)C)CC3)c2c1 (stereo not given) | 150 | – | – | –
CN1CC=C(c2c[nH]c3ccc(Br)cc23)CC1 | 210 | – | – | –
CN1CC=C(c2c[nH]c3ccc(F)cc23)CC1 | 160 | – | – | –
CN(C)C1CC=C(c2c[nH]c3ccc(F)cc23)CC1 (stereo not given) | 14 | 23 | 35 | –
Cc1ccc2[nH]cc(C3=CCN(C)CC3)c2c1 | 910 | – | – | –
CN(C)[C@@H]1CC=C(c2c[nH]c3ccc(C#N)cc23)CC1 | 1.1 | – | – | IC50 [2]: 80 nM; IC50 [6]: 37 nM; IC50 [8]: 0.56 nM
CN1CC=C(c2c[nH]c3ccc([N+](=O)[O-])cc23)CC1 | 40 | 73 | 27 | –
CN(C)C1CC=C(c2c[nH]c3ccc(Br)cc23)CC1 (stereo not given) | 5.3 | 95 | 99 | –
CN(C)C1CC=C(c2c[nH]c3ccccc23)CC1 (stereo not given) | 3.1 | 67 | 70 | –
CN(C)C1CC=C(c2c[nH]c3ccc(Cl)cc23)CC1 (stereo not given) | 19 | 16 | 34 | –
Cc1ccc2[nH]cc(C3=CCC(N(C)C)CC3)c2c1 (stereo not given) | 770 | – | – | –
CN1CC=C(c2c[nH]c3ccccc23)CC1 | 690 | – | – | –
CN1CC=C(c2c[nH]c3ccc(C#N)cc23)CC1 | 19 | 56 | 15 | –

— ChEMBL document CHEMBL1147933, “Conformationally restricted homotryptamines 3. Indole tetrahydropyridines and cyclohexenylamines as selective serotonin reuptake inhibitors” (Bioorg Med Chem Lett, 2007)
